In ChEMBL document CHEMBL1138520, “Molecular and conformational determinants of pituitary adenylate cyclase-activating polypeptide (PACAP) for activation of the PAC1 receptor” (J Med Chem, 2009) one finds IC50, EC50 and Emax data, which are given here for seven molecules.

Assay [1] deals with T1, Pituitary adenylate cyclase-activating polypeptide type I receptor (Homo sapiens, UniProt P41586). In words: Displacement of [125I]Ac-PACAP27 from human recombinant PAC1 receptor expressed in CHO cells by gamma- counter. It counts as cell-based. Background: In a radioligand displacement assay an active substance lowers the binding of a labelled ligand.
Target sequence in this assay (P41586 whole entry): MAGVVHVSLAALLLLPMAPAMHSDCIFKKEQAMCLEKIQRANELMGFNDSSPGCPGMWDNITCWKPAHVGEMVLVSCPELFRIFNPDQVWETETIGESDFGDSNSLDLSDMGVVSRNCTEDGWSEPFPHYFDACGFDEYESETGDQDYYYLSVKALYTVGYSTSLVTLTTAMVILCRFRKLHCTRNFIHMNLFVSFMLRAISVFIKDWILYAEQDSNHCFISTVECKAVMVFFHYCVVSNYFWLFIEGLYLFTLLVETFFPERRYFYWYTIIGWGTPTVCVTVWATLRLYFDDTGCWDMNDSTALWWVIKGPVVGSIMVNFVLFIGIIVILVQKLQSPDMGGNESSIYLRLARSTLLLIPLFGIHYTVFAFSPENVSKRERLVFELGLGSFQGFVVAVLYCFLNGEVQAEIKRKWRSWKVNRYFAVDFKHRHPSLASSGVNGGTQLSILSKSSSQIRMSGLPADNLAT
Assay [2] deals with T1, Pituitary adenylate cyclase-activating polypeptide type I receptor. In words: Agonist activity at human recombinant PAC1 receptor expressed in CHO cells assessed as PACAP38-induced calcium mobilization by FLIPR assay. In kind it is functional, cell-based. The method, boiled down: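 CHO cells stably expressing recombinant human PAC1, plated 24 h before assay, loaded with fluo-4 AM for 60 min at 37 °C in the dark, then rinsed into HBSS for 15 min at 37 °C. EC50 and efficacy came from nonlinear regression; 4-10 independent assays in duplicate.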
Target sequence in this assay (P41586 whole entry): as above

The target is the same in assay [3]. Kind of assay: Agonist activity at human recombinant PAC1 receptor expressed in CHO cells assessed as PACAP38-induced calcium mobilization by FLIPR assay relative to PACAP38. In kind it is functional, cell-based. In short, it runs like this:
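CHO cells stably expressing recombinant human PAC1, plated 24 h before assay, loaded with fluo-4 AM for 60 min at 37 °C in the dark, then rinsed into HBSS for 15 min at 37 °C. Peptide was added 18 s into a 150 s read (ex 480/em 525 nm), at final concentrations of 1 × 10-12 to 1 × 10^-5 M. Response was normalised to 1 × 10^-5 M PACAP38 on each plate. EC50 and efficacy came from nonlinear regression; 4-10 independent assays in duplicate.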
Target sequence in this assay (P41586 21-468 limits assumed): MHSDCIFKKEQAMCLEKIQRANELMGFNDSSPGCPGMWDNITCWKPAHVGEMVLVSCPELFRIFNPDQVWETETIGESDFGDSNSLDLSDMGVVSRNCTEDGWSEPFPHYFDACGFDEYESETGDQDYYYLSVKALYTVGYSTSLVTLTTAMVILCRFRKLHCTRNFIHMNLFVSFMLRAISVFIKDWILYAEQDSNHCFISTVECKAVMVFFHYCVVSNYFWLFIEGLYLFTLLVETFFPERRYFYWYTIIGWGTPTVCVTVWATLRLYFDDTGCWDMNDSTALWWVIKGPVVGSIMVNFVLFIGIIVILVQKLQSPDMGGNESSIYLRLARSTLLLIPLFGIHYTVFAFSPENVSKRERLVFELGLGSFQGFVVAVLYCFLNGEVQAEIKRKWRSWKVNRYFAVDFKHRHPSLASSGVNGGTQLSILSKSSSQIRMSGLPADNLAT
On the technique in general: Calcium flux is commonly read through the fluorescence of an indicator in the cells.

Molecules are shown by their SMILES. Where a SMILES comes first, the peptide text is derived from it.

As a reminder, the IC50 is the concentration that inhibits the measured activity by half. The term EC50 denotes the concentration giving half of the maximal effect. Broadly, the Emax is the maximal effect, on the per cent scale that the assay sets.

With `CC[C@H](C)[C@H](NC(=O)CNC(=O)[C@H](CC(=O)O)NC(=O)[C@H](CO)NC(=O)[C@@H](N)Cc1cnc[nH]1)C(=O)N1Cc2ccccc2CC1C(=O)N[C@H](C(=O)N[C@@H](CC(=O)O)C(=O)N[C@@H](CO)C(=O)N[C@@H](Cc1ccc(O)cc1)C(=O)N[C@@H](CO)C(=O)N[C@@H](CCCNC(=N)N)C(=O)N[C@@H](Cc1ccc(O)cc1)C(=O)N[C@@H](CCCNC(=N)N)C(=O)N[C@@H](CCCCN)C(=O)N[C@@H](CCC(N)=O)C(=O)N[C@@H](CCSC)C(=O)N[C@@H](C)C(=O)N[C@H](C(=O)N[C@@H](CCCCN)C(=O)N[C@@H](CCCCN)C(=O)N[C@@H](Cc1ccc(O)cc1)C(=O)N[C@@H](CC(C)C)C(=O)N[C@@H](C)C(=O)N[C@@H](C)C(=O)N[C@H](C(=O)N[C@@H](CC(C)C)C(N)=O)C(C)C)C(C)C)[C@@H](C)O` (stereo partly specified), the IC50 in assay [1] was determined as 2170 nM. The 50% effective concentration (EC50) in assay [2] was found to be 564 nM. Also, the Emax in assay [3] was 65.9%.
Consider `CC[C@H](C)[C@H](NC(=O)CNC(=O)[C@H](CC(=O)O)NC(=O)[C@H](CO)NC(=O)[C@@H](N)Cc1cnc[nH]1)C(=O)N[C@@H](Cc1ccc(-c2ccccc2)cc1)C(=O)N[C@H](C(=O)N[C@@H](CC(=O)O)C(=O)N[C@@H](CO)C(=O)N[C@@H](Cc1ccc(O)cc1)C(=O)N[C@@H](CO)C(=O)N[C@@H](CCCNC(=N)N)C(=O)N[C@@H](Cc1ccc(O)cc1)C(=O)N[C@@H](CCCNC(=N)N)C(=O)N[C@@H](CCCCN)C(=O)N[C@@H](CCC(N)=O)C(=O)N[C@@H](CCSC)C(=O)N[C@@H](C)C(=O)N[C@H](C(=O)N[C@@H](CCCCN)C(=O)N[C@@H](CCCCN)C(=O)N[C@@H](Cc1ccc(O)cc1)C(=O)N[C@@H](CC(C)C)C(=O)N[C@@H](C)C(=O)N[C@@H](C)C(=O)N[C@H](C(=O)N[C@@H](CC(C)C)C(N)=O)C(C)C)C(C)C)[C@@H](C)O`, for which the IC50 in assay [1] worked out at 4.5 nM. For the same molecule, the concentration giving a half-maximal response (EC50) in assay [2] worked out at 1 nM. Besides, in assay [3], the Emax worked out at 104%.
The matching figures for `CC[C@H](C)[C@H](NC(=O)CNC(=O)[C@H](CC(=O)O)NC(=O)[C@H](CO)NC(=O)[C@H](Cc1cnc[nH]1)NC(C)=O)C(=O)N[C@@H](Cc1ccccc1)C(=O)N[C@H](C(=O)N[C@@H](CC(=O)O)C(=O)N[C@@H](CO)C(=O)N[C@@H](Cc1ccc(O)cc1)C(=O)N[C@@H](CO)C(=O)N[C@@H](CCCNC(=N)N)C(=O)N[C@@H](Cc1ccc(O)cc1)C(=O)N[C@@H](CCCNC(=N)N)C(=O)N[C@@H](CCCCN)C(=O)N[C@@H](CCC(N)=O)C(=O)N[C@@H](CCSC)C(=O)N[C@@H](C)C(=O)N[C@H](C(=O)N[C@@H](CCCCN)C(=O)N[C@@H](CCCCN)C(=O)N[C@@H](Cc1ccc(O)cc1)C(=O)N[C@@H](CC(C)C)C(=O)N[C@@H](C)C(=O)N[C@@H](C)C(=O)N[C@H](C(=O)N[C@@H](CC(C)C)C(N)=O)C(C)C)C(C)C)[C@@H](C)O`: 8.2 nM, 9.7 nM and 96.3%.
In the case of `CC[C@H](C)[C@H](NC(=O)CNC(=O)[C@H](CC(=O)O)NC(=O)C(C)(C)NC(=O)[C@@H](N)Cc1cnc[nH]1)C(=O)N[C@@H](Cc1ccccc1)C(=O)N[C@H](C(=O)N[C@@H](CC(=O)O)C(=O)N[C@@H](CO)C(=O)N[C@@H](Cc1ccc(O)cc1)C(=O)N[C@@H](CO)C(=O)N[C@@H](CCCNC(=N)N)C(=O)N[C@@H](Cc1ccc(O)cc1)C(=O)N[C@@H](CCCNC(=N)N)C(=O)N[C@@H](CCCCN)C(=O)N[C@@H](CCC(N)=O)C(=O)N[C@@H](CCSC)C(=O)N[C@@H](C)C(=O)N[C@H](C(=O)N[C@@H](CCCCN)C(=O)N[C@@H](CCCCN)C(=O)N[C@@H](Cc1ccc(O)cc1)C(=O)N[C@@H](CC(C)C)C(=O)N[C@@H](C)C(=O)N[C@@H](C)C(=O)N[C@H](C(=O)N[C@@H](CC(C)C)C(N)=O)C(C)C)C(C)C)[C@@H](C)O`, the IC50 in assay [1] was 9.5 nM. Moreover, the EC50 in assay [2] was found to be 10.1 nM. Moreover, the Emax in assay [3] was 104%.
For `CC[C@H](C)[C@H](NC(=O)CNC(=O)[C@H](CC(=O)O)NC(=O)[C@H](CO)NC(=O)[C@@H](N)Cc1cnc[nH]1)C(=O)N[C@@H](Cc1ccccc1)C(=O)N[C@@H](C)C(=O)N[C@@H](CC(=O)O)C(=O)N[C@@H](CO)C(=O)N[C@@H](Cc1ccc(O)cc1)C(=O)N[C@@H](CO)C(=O)N[C@@H](CCCNC(=N)N)C(=O)N[C@@H](Cc1ccc(O)cc1)C(=O)N[C@@H](CCCNC(=N)N)C(=O)N[C@@H](CCCCN)C(=O)N[C@@H](CCC(N)=O)C(=O)N[C@@H](CCSC)C(=O)N[C@@H](C)C(=O)N[C@H](C(=O)N[C@@H](CCCCN)C(=O)N[C@@H](CCCCN)C(=O)N[C@@H](Cc1ccc(O)cc1)C(=O)N[C@@H](CC(C)C)C(=O)N[C@@H](C)C(=O)N[C@@H](C)C(=O)N[C@H](C(=O)N[C@@H](CC(C)C)C(N)=O)C(C)C)C(C)C`, the IC50 in assay [1] came out at 10.8 nM. The EC50 in assay [2] was 8.75 nM. For the same molecule, in assay [3], the Emax is 112%.
For the molecule `CSCC[C@H](NC(=O)[C@H](CCC(N)=O)NC(=O)[C@H](CCCCN)NC(=O)[C@H](CCCNC(=N)N)NC(=O)[C@H](Cc1ccc(O)cc1)NC(=O)[C@H](CCCNC(=N)N)NC(=O)[C@H](CO)NC(=O)[C@H](Cc1ccc(O)cc1)NC(=O)[C@H](CO)NC(=O)[C@H](CC(=O)O)NC(=O)[C@@H](NC(=O)[C@H](Cc1ccccc1)NC(=O)[C@H](CC(C)C)N1CC[C@H](NC(=O)[C@H](CC(=O)O)NC(=O)[C@H](CO)NC(=O)[C@@H](N)Cc2cnc[nH]2)C1=O)[C@@H](C)O)C(=O)N[C@@H](C)C(=O)N[C@H](C(=O)N[C@@H](CCCCN)C(=O)N[C@@H](CCCCN)C(=O)N[C@@H](Cc1ccc(O)cc1)C(=O)N[C@@H](CC(C)C)C(=O)N[C@@H](C)C(=O)N[C@@H](C)C(=O)N[C@H](C(=O)N[C@@H](CC(C)C)C(=O)NCC(=O)N[C@@H](CCCCN)C(=O)N[C@@H](CCCNC(=N)N)C(=O)N[C@@H](Cc1ccc(O)cc1)C(=O)N[C@@H](CCCCN)C(=O)N[C@@H](CCC(N)=O)C(=O)N[C@@H](CCCNC(=N)N)C(=O)N[C@H](C(=O)N[C@@H](CCCCN)C(=O)N[C@@H](CC(N)=O)C(=O)N[C@@H](CCCCN)C(N)=O)C(C)C)C(C)C)C(C)C`, in assay [1], the IC50 was 775 nM. In addition, the EC50 in assay [2] worked out at 2480 nM. Further, in assay [3], the Emax amounted to 38.2%.
In the case of `CC[C@H](C)[C@H](NC(=O)CNC(=O)[C@H](CC(N)=O)NC(=O)[C@H](CO)NC(=O)[C@@H](N)Cc1cnc[nH]1)C(=O)N[C@@H](Cc1ccccc1)C(=O)N[C@H](C(=O)N[C@@H](CC(=O)O)C(=O)N[C@@H](CO)C(=O)N[C@@H](Cc1ccc(O)cc1)C(=O)N[C@@H](CO)C(=O)N[C@@H](CCCNC(=N)N)C(=O)N[C@@H](Cc1ccc(O)cc1)C(=O)N[C@@H](CCCNC(=N)N)C(=O)N[C@@H](CCCCN)C(=O)N[C@@H](CCC(N)=O)C(=O)N[C@@H](CCSC)C(=O)N[C@@H](C)C(=O)N[C@H](C(=O)N[C@@H](CCCCN)C(=O)N[C@@H](CCCCN)C(=O)N[C@@H](Cc1ccc(O)cc1)C(=O)N[C@@H](CC(C)C)C(=O)N[C@@H](C)C(=O)N[C@@H](C)C(=O)N[C@H](C(=O)N[C@@H](CC(C)C)C(=O)NCC(=O)N[C@@H](CCCCN)C(=O)N[C@@H](CCCNC(=N)N)C(=O)N[C@@H](Cc1ccc(O)cc1)C(=O)N[C@@H](CCCCN)C(=O)N[C@@H](CCC(N)=O)C(=O)N[C@@H](CCCNC(=N)N)C(=O)N[C@H](C(=O)N[C@@H](CCCCN)C(=O)N[C@@H](CC(N)=O)C(=O)N[C@@H](CCCCN)C(N)=O)C(C)C)C(C)C)C(C)C)[C@@H](C)O` (H-HSNGIFTDSYSRYRKQMAVKKYLAAVLGKRYKQRVKNK-NH2), the IC50 in assay [1] was found to be 9.2 nM. Further, the half-maximal effective concentration (EC50) in assay [2] was 52.2 nM. Further, the Emax in assay [3] came to 22.1%.
